Measurements from ChEMBL document CHEMBL2331149, “Towards dual antithrombotic compounds - balancing thrombin inhibitory and fibrinogen GPIIb/IIIa binding inhibitory activities of 2,3-dihydro-1,4-benzodioxine derivatives through regio- and stereoisomerism” (Eur J Med Chem, 2013).

Legend:
Homo sapiens [1] = organism: Homo sapiens; assay: Selectivity ratio of Ki for trypsin (unknown origin) to Ki for thrombin (unknown origin)
Coagulation factor X = Coagulation factor X (Homo sapiens, UniProt P00742); assay: Inhibition of factor 10a (unknown origin) using S-2222 as substrate preincubated with enzyme for 15 mins prior to substrate addition measured every 10 s by amidolytic method
Procedure, shortened: (§1)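 Chromogenic amidolytic assay read at 405 nm, 25 °C, with final enzyme levels: thrombin 0.5 NIH E/mL with S-2238 at 20 and 40 µM; factor Xa 1 mBAEE E/mL with S-2222 at 100 and 200 µM; trypsin 0.5 nkat/mL with S-2222 at 50 and 100 µM. Inhibitor diluted from DMSO stock to 0.5–100 µM, three concentrations, triplicate. Ki by Cheng–Prusoff from initial rates, averaged over all combinations.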

[2] = biological target: Integrin alpha-IIb/beta-3 (Homo sapiens, UniProt P05106+P08514); assay: Inhibition of biotinylated fibrinogen binding to human GP 2b/3a after 2 hrs by solid-phase competitive displacement assay; type: protein-complex assay
Procedure, shortened: (§2)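 Solid-phase competition with isolated human receptor (GPIIb/IIIa or GPV/IIIa) adsorbed overnight at 4 °C in Tris/NaCl buffer with 1 mM Ca2+, Mg2+ and Mn2+, pH 7.4. Blocked with 1% BSA. Serially diluted compounds plus biotinylated human fibrinogen incubated 2 h at room temperature. Bound fibrinogen detected with peroxidase anti-biotin antibody and chemiluminescence. Duplicates, at least three runs; IC50 from sigmoid fit.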

Integrin alpha-V/beta-3 = Integrin alpha-V/beta-3 (Homo sapiens, UniProt P05106+P06756); assay: Inhibition of biotinylated fibrinogen binding to human alphavbeta3 integrin receptor after 2 hrs by solid-phase competitive displacement assay; type: protein-complex assay; procedure, shortened: as §2
Prothrombin = Prothrombin (Homo sapiens, UniProt P00734); assay: Inhibition of thrombin (unknown origin) using S-2238 as substrate preincubated with enzyme for 15 mins prior to substrate addition measured every 10 s by amidolytic method; procedure, shortened: as §1
Trypsin = Trypsin (Homo sapiens, UniProt P07477+P07478+P35030); assay: Inhibition of trypsin (unknown origin) using S-2222 as substrate preincubated with enzyme for 15 mins prior to substrate addition measured every 10 s by amidolytic method; type: protein assay; procedure, shortened: as §1
Homo sapiens [3] = organism: Homo sapiens; assay: Selectivity ratio of Ki for factor 10a (unknown origin) to Ki for thrombin (unknown origin)

Structure (SMILES)	Ratio Ki (Homo sapiens [1])	Ki (Coagulation factor X) [nM]	IC50 [2] [nM]	IC50 (Integrin alpha-V/beta-3) [nM]	Ki (Prothrombin) [nM]	Ki (Trypsin) [nM]	Ratio Ki (Homo sapiens [3])
CCOC(=O)C(=O)N(Cc1ccccc1)c1ccc2c(c1)OC[C@@H](COc1ccc(C(=N)N)cc1)O2.O=C(O)C(F)(F)F	0.39	2150	> 200000	> 200000	1650	644	1.3
N=C(N)c1ccc(OC[C@H]2COc3cc(N(Cc4ccccc4)C(=O)C(=O)O)ccc3O2)cc1	0.28	1960	665	> 200000	1670	463	1.17
N=C(N)c1ccc(OC[C@@H]2COc3cc(N(Cc4ccccc4)C(=O)C(=O)O)ccc3O2)cc1	0.3	5190	1210	> 200000	5180	1550	1.3
CCOC(=O)C(=O)N(Cc1ccccc1)c1ccc2c(c1)O[C@@H](COc1ccc(C(=N)N)cc1)CO2.O=C(O)C(F)(F)F	2.71	2700	> 200000	> 200000	77.8	210	35.9
N=C(N)c1ccc(OC[C@H]2COc3ccc(N(Cc4ccccc4)C(=O)C(=O)O)cc3O2)cc1	1	5080	42600	> 200000	266	267	19.1

The next compounds have a lower Ki (Coagulation factor X) than those just listed; values first:

Ratio Ki (Homo sapiens [1])	Ki (Coagulation factor X) [nM]	IC50 [2] [nM]	IC50 (Integrin alpha-V/beta-3) [nM]	Ki (Prothrombin) [nM]	Ki (Trypsin) [nM]	Ratio Ki (Homo sapiens [3])	Structure (SMILES)
0.65	1510	> 200000	> 200000	436	283	3.46	CCOC(=O)C(=O)N(Cc1ccccc1)c1ccc2c(c1)OC[C@H](COc1ccc(C(=N)N)cc1)O2.O=C(O)C(F)(F)F
0.51	1270	17600	> 200000	2690	1370	0.47	N=C(N)c1ccc(OC[C@@H]2COc3ccc(N(Cc4ccccc4)C(=O)C(=O)O)cc3O2)cc1
1.32	637	> 200000	> 200000	675	894	0.95	CCOC(=O)C(=O)N(Cc1ccccc1)c1ccc2c(c1)O[C@H](COc1ccc(C(=N)N)cc1)CO2.O=C(O)C(F)(F)F
